Active and inactive are the calls of the source. No cut-off for these calls is given here.
Assays:
Mus musculus [1] = experiment: Effective dose in mice by maximal electroshock assay, administered orally; assay type: functional; conditions: po
Outline: (§1)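 Mice were dosed orally across a range of doses, given in 5% acacia/water. Time of peak effect was found by shocking at 0.5, 1, 2, 3 and 4 h. Corneal electroshock was 40 mA, 0.1 s, ac. Each compound was retested at peak time with at least four doses and 12 mice per dose. The ED50 for prevention of tonic-extensor convulsion was calculated by Litchfield–Wilcoxon; 95% confidence limits are given.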

Mus musculus [2] = experiment: Effective dose in mice by horizontal screen assay (administered orally); assay type: functional; conditions: po
Outline: (§2)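 Fasted, pre-trained male CF1 mice (20–25 g) were dosed orally across a range of doses, given as a suspension in 5% acacia/water. Each mouse was placed on a 13 cm square wire screen, and the screen was rotated 180°. The score was return to the top within 1 min. Time of peak effect was scanned at 0.5–4 h. Each compound was then retested at that time with at least 4 doses and 12 mice per dose.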

Mus musculus [3] = species on record: Mus musculus; experiment: Compound was tested for time to peak anticonvulsant effect (TPE); assay type: functional
Outline: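 Time to peak effect after oral dosing in 5% acacia/water was estimated by testing mice at 0.5, 1, 2, 3 and 4 h posttreatment in the MES and horizontal screen tests.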

Mus musculus [4] = experiment: Effective dose in mice by pentylenetetrazole assay (administered subcutaneously); assay type: functional; conditions: sc
Outline: (§3)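 Test compound was given orally to mice. At its previously determined time of peak effect, pentylenetetrazole (110 mg/kg in water, 10 mL/kg) was injected sc into the neck skin fold. Mice were watched for 15 min for presence or absence of a clonic seizure. Where protection was bell-shaped, the value is the dose giving maximum protection.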

Mus musculus [5] = species on record: Mus musculus; experiment: Potentiation of hexobarbital-induced sleeping time in mice; assay type: functional
Outline: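 Groups of 10 fasted mice received compound orally at 10 mg/kg in 5% acacia/water (10 mL/kg). At the compound's time of peak effect they were given hexobarbital 100 mg/kg ip, solubilized with stoichiometric NaOH. Sleeping time, measured as loss of righting reflex, was recorded to the nearest minute. Values are mean ± SEM.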

Mus musculus [6] = experiment: Compound was tested for effective dose in mice by horizontal screen assay (administered orally); Ca 550; assay type: functional; conditions: po; outline: as §2
Mus musculus [7] = experiment: Effective dose in mice by pentylenetetrazole assay (administered subcutaneously); No effect at highest dose of 400 mg/kg; assay type: functional, organism-based; parameters: dose 400 mg/kg; outline: as §3
Mus musculus [8] = experiment: Effective dose in mice by horizontal screen assay (administered orally); No effect at highest dose of 400 mg/kg; assay type: functional, organism-based; parameters: dose 400 mg/kg; outline: as §2
[9] = target: T1, GABA-A receptor; anion channel (Rattus norvegicus) (UniProt O09028+P15431+P18506+P18508+P19969+P20236+P23574+P23576+P28471+P28473+P30191+P62813+P63079+P63138+Q91ZM7+Q9ES14); experiment: In vitro displacement of [3H]flunitrazepam binding to cortical membranes at 5e-5M concentration
Outline: (§4)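 Rat cortical membranes (180 μg protein) were incubated with 2 nM [3H]flunitrazepam in 50 mM Tris-HCl pH 7.4 for 40 min at 4 °C, with test compound at 5×10^-5 M, in triplicate. Samples were filtered and washed three times with ice-cold buffer. Nonspecific binding was defined with 3 μM diazepam. Results are given as % of control, mean ± SEM.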

[10] = target: T1, GABA-A receptor; anion channel (Rattus norvegicus); experiment: In vivo displacement of [3H]flunitrazepam binding to rat cortical membranes after 20 mg/kg ip dose; assay type: organism-based; parameters: dose 20 mg/kg; conditions: Membrane, at 20 mg/kg
Outline: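 Male Sprague-Dawley rats (100 g; five per group) received saline or compound at 20 mg/kg ip. After 30 min, [3H]flunitrazepam (100 μCi/kg) was given iv via the tail vein. Rats were killed 20 min later. Cortex was homogenized in 50 mM Tris-HCl pH 7.4, and the particulate fraction was filtered and rinsed. Results are given as % of saline control, mean ± SEM.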

Mus musculus [11] = experiment: Compound was tested for effective dose in mice by horizontal screen assay (administered orally; No effect at highest dose of 200 mg/kg
Mus musculus [12] = experiment: Compound was tested for effective dose in mice by pentylenetetrazole assay (administered subcutaneously);No effect at highest dose of 200 mg/kg; assay type: functional, organism-based; parameters: dose 200 mg/kg; outline: as §3
[13] = target: T1, GABA-A receptor; anion channel (Rattus norvegicus); experiment: In vitro displacement of [3H]flunitrazepam binding from rat cortical membranes at 50 uM; assay type: cell membranes; conditions: Membrane; outline: as §4
Mus musculus [14] = experiment: Compound was tested for effective dose in mice by horizontal screen assay (administered orally); No effect at highest dose of 300 mg/kg; assay type: functional, organism-based; parameters: dose 300 mg/kg; outline: as §2
[15] = target: Gamma-aminobutyric acid receptor subunit gamma-1 (Rattus norvegicus) (UniProt P23574); experiment: In vitro displacement of [3H]flunitrazepam binding to rat cortical membranes at 50 uM (No effect); assay type: cell membranes; conditions: Membrane; outline: as §4
Sequence of Gamma-aminobutyric acid receptor subunit gamma-1 (Rattus norvegicus) (P23574 whole entry): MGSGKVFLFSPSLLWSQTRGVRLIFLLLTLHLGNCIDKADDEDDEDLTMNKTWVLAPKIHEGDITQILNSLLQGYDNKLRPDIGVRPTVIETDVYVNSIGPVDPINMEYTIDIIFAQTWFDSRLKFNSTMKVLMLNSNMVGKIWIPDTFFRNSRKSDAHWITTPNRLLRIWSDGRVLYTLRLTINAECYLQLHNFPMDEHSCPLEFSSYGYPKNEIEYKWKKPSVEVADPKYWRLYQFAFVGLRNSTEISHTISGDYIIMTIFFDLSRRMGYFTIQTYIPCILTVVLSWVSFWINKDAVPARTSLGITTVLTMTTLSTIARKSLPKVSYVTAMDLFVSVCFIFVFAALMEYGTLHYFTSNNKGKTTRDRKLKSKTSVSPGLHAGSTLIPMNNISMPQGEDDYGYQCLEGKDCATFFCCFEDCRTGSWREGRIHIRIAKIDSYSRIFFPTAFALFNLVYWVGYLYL

Mus musculus [16] = experiment: Compound was tested for effective dose in mice by horizontal screen assay (administered orally); No effect at highest dose of 800 mg/kg; assay type: functional, organism-based; parameters: dose 800 mg/kg; outline: as §2
Mus musculus [17] = experiment: Compound was tested for effective dose in mice by pentylenetetrazole assay (administered subcutaneously); No effect at highest dose of 800 mg/kg; assay type: functional, organism-based; parameters: dose 800 mg/kg; outline: as §3
Mus musculus [18] = experiment: Compound was tested for effective dose in mice by maximal electroshock assay (administered orally); No effect at highest dose of 800 mg/kg; assay type: functional, organism-based; parameters: dose 800 mg/kg; outline: as §1
Mus musculus [19] = experiment: Compound was tested for effective dose in mice by maximal electroshock assay (administered orally); No effect at highest dose of 300 mg/kg; assay type: functional, organism-based; parameters: dose 300 mg/kg; outline: as §1
Mus musculus [20] = experiment: Compound was tested for effective dose in mice by maximal electroshock assay (administered per orally); assay type: functional; conditions: po; outline: as §1
Mus musculus [21] = experiment: Compound was tested for effective dose in mice by pentylenetetrazole assay (administered subcutaneously); No effect at highest dose of 100 mg/kg; assay type: functional, organism-based; parameters: dose 100 mg/kg; outline: as §3
Mus musculus [22] = experiment: Compound was tested for effective dose in mice by horizontal screen assay (administered orally); No effect at highest dose of 200 mg/kg; assay type: functional, organism-based; parameters: dose 200 mg/kg; outline: as §2
Mus musculus [23] = experiment: Compound was tested for effective dose in mice by pentylenetetrazole assay (administered subcutaneously); Ca 400; assay type: functional; conditions: sc; outline: as §3
Mus musculus [24] = experiment: Compound was tested for effective dose in mice by horizontal screen assay (administered orally); No effect at highest dose of 100 mg/kg; assay type: functional, organism-based; parameters: dose 100 mg/kg; outline: as §2
Mus musculus [25] = experiment: Effective dose in mice by horizontal screen assay (administered orally); No effect at highest dose of 200 mg/kg
Mus musculus [26] = experiment: Effective dose in mice by pentylenetetrazole assay (administered subcutaneously); No effect at highest dose of 200 mg/kg
Mus musculus [27] = experiment: Compound was tested for effective dose in mice by pentylenetetrazole assay (administered subcutaneously); No effect at highest dose of 200 mg/kg; assay type: functional, organism-based; parameters: dose 200 mg/kg; outline: as §3

Compound	ED50 (Mus musculus [1]) [mg/kg]	ED50 (Mus musculus [2]) [mg/kg]	TPE (Mus musculus [3]) [h]	ED50 (Mus musculus [4]) [mg/kg]	ED50 (Mus musculus [8])	further results
O=C(Cn1ccnc1)c1cc2ccccc2s1	86	> 400	1	> 400		
CC(C(=O)c1ccc2c(c1)Cc1ccccc1-2)n1ccnc1 (centres undefined)		> 400	1.5	260		ST (Mus musculus [5]): 103 min
CC1COC(Cn2ccnc2)(c2ccc3c(c2)Cc2ccccc2-3)O1 (centres undefined)		> 400	2	> 200		
c1ccc2c(c1)Cc1cc(CCn3ccnc3)ccc1-2	17.8	> 100	2	> 200		
O=C(Cn1ccnc1)c1cccc2c1Cc1ccccc1-2	19	> 100	2	> 200		
O=C(Cn1ccnc1)c1ccc2c(c1)CCc1ccccc1-2	60		2			ED50 (Mus musculus [6]): 550 mg/kg; ED50 (Mus musculus [7]): No effect
O=C(Cn1ccnc1)c1ccc2c(c1)-c1ccccc1CC2	71		1	> 400	No effect	
O=C(CCn1ccnc1)c1ccc2c(c1)Cc1ccccc1-2		> 200	1	> 100		
O=C(Cn1ccnc1)c1ccc2ccccc2c1 [NAFIMIDONE]	56		1	> 400	inactive	Control [9]: 102%; Control [10]: 116%; ST (Mus musculus [5]): 59.1 min
CC1c2ccccc2-c2ccc(C(=O)Cn3ccnc3)cc21 (centres undefined)			2			ED50 (Mus musculus [11]): No effect; ED50 (Mus musculus [12]): No effect; ST (Mus musculus [5]): 69.7 min
O=C(Cn1ccnc1)c1ccc2ccc3ccccc3c2c1	52	> 400	1	> 400		Binding [13]: 23%; Control [9]: 123%; Control [10]: 121%
Cc1nccn1CC(=O)c1ccc2c(c1)Cc1ccccc1-2		> 400	1			
c1ccc2c(c1)Cc1cc(C3(Cn4ccnc4)OCCCO3)ccc1-2		> 400	1			ED50 (Mus musculus [7]): No effect
c1ccc2cc(CCn3ccnc3)ccc2c1	51	> 200	1	> 200		
O=C(Cn1ccnc1)c1cc2ccccc2o1	30		1.5	> 400		Control [9]: 99.1%; ED50 (Mus musculus [14]): inactive; Binding [15]: inactive; Control [10]: 142%
O=C(Cn1cnc(-c2ccccc2)c1)c1ccc2c(c1)Cc1ccccc1-2			2			ED50 (Mus musculus [16]): No effect; ED50 (Mus musculus [17]): No effect; ED50 (Mus musculus [18]): No effect
O=C(Cn1ccnc1)c1csc2ccccc12	59		1	> 400	No effect	
Cc1cn(CC(=O)c2ccc3c(c2)Cc2ccccc2-3)cn1		> 400	1			ED50 (Mus musculus [7]): No effect
O=C(Cn1ccnc1)c1cccc2c1-c1ccccc1C2		> 400	1	400		
CCc1ccc2c(c1)Cc1cc(C(=O)Cn3ccnc3)ccc1-2.Cl	240		1	> 400	No effect	

Compound	ED50 (Mus musculus [1]) [mg/kg]	ED50 (Mus musculus [2]) [mg/kg]	TPE (Mus musculus [3]) [h]	ED50 (Mus musculus [4]) [mg/kg]	ED50 (Mus musculus [8])	further results
O=C(Cn1ccnc1)c1ccc2c(c1)Cc1cc(Br)ccc1-2			2		No effect	ED50 (Mus musculus [7]): No effect
c1ccc2cc(CCc3ncc[nH]3)ccc2c1			1			ED50 (Mus musculus [19]): No effect
CC(O)(Cn1ccnc1)c1ccc2c(c1)Cc1ccccc1-2 (centres undefined)	10		2		No effect	ED50 (Mus musculus [20]): 10 mg/kg; ST (Mus musculus [5]): 146.9 min; ED50 (Mus musculus [7]): No effect
CC1(C)c2ccccc2-c2ccc(C(=O)Cn3ccnc3)cc21		> 400	1	> 400		
c1ccc2c(c1)Cc1cc(C3(Cn4ccnc4)OCCO3)ccc1-2		> 100	4			ED50 (Mus musculus [21]): No effect; ST (Mus musculus [5]): 88.7 min
OC(Cn1ccnc1)c1ccc2c(c1)Cc1ccccc1-2 (centres undefined)			1			ED50 (Mus musculus [22]): No effect; ED50 (Mus musculus [23]): 400 mg/kg; ST (Mus musculus [5]): 118.3 min
O=C(OC(Cn1ccnc1)c1ccc2c(c1)Cc1ccccc1-2)c1ccccc1 (centres undefined)			1	> 400	No effect	
c1ccc2c(c1)Cc1cc(C3(CCn4ccnc4)OCCO3)ccc1-2			1	> 400	No effect	
c1ccc2c(c1)Cc1cc(C3(Cn4ccnc4)SCCS3)ccc1-2		> 400	2	> 400		
OC(Cn1ccnc1)c1ccc(CCc2ccccc2)cc1 (centres undefined) [DENZIMOL]	12		1			ED50 (Mus musculus [24]): No effect; ST (Mus musculus [5]): 157.4 min
CC(C)c1ccc2c(c1)Cc1cc(C(=O)Cn3ccnc3)ccc1-2	190		2		No effect	ED50 (Mus musculus [7]): No effect
CCc1nccn1CC(=O)c1ccc2c(c1)Cc1ccccc1-2	190	> 400	2	> 400		
CC1(C)COC(Cn2ccnc2)(c2ccc3c(c2)Cc2ccccc2-3)OC1			2			ED50 (Mus musculus [25]): No effect; ED50 (Mus musculus [26]): No effect
OC(CCn1ccnc1)c1ccc2c(c1)Cc1ccccc1-2 (centres undefined)		> 400	1			ST (Mus musculus [5]): 75 min; ED50 (Mus musculus [7]): No effect
CCC(C(=O)c1ccc2c(c1)Cc1ccccc1-2)n1ccnc1 (centres undefined)			1	> 400	No effect	
COc1ccc2c(c1)Cc1cc(C(=O)Cn3ccnc3)ccc1-2	360		2		No effect	ED50 (Mus musculus [17]): No effect; ST (Mus musculus [5]): 56.9 min
O=C(CCCn1ccnc1)c1ccc2c(c1)Cc1ccccc1-2	27		0.5			ED50 (Mus musculus [22]): No effect; ED50 (Mus musculus [27]): No effect
O=C(Cn1ccnc1)c1ccc2c(ccc3ccccc32)c1	150	> 400	1	> 400		Binding [13]: 28%; Control [9]: 128%; Control [10]: 128%
Cc1ccc2c(c1)Cc1cc(C(=O)Cn3ccnc3)ccc1-2			2		No effect	ED50 (Mus musculus [7]): No effect

— ChEMBL document CHEMBL1123481, “Structure-activity relationships of (arylalkyl)imidazole anticonvulsants: comparison of the (fluorenylalkyl)imidazoles with nafimidone and denzimol” (J Med Chem, 1986)
